Measured values as given in ChEMBL document CHEMBL3864121, “Development of ebsulfur analogues as potent antibacterials against methicillin-resistant Staphylococcus aureus” (Bioorg Med Chem, 2016).
Values after ≈ are worked out from the molar mass of the structure shown.

Columns and labels:
Type in all cases: functional
[1] = test system: Staphylococcus aureus; assay: Antibacterial activity against methicillin-sensitive Staphylococcus aureus ATCC 25923 measured after overnight incubation by broth double-dilution method
Procedure, shortened: (§1)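 MIC by broth double-dilution in liquid Mueller-Hinton medium. Values are reported in µg/mL.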

[2] = test system: Listeria monocytogenes; assay: Antibacterial activity against Listeria monocytogenes ATCC 19115 measured after overnight incubation by broth double-dilution method
Procedure, shortened: (§2)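 MIC by broth double-dilution in Mueller-Hinton medium. Re-testing at the time-kill inoculum used 1×10^6 CFU/mL.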

[3] = test system: Staphylococcus aureus; assay: Antibacterial activity against methicillin-resistant Staphylococcus aureus 1 measured after overnight incubation by broth double-dilution method; procedure, shortened: as §1
[4] = test system: Enterococcus faecalis; assay: Antibacterial activity against Enterococcus faecalis ATCC 29212 measured after overnight incubation by broth double-dilution method; procedure, shortened: as §2
[5] = test system: Staphylococcus aureus; assay: Antibacterial activity against methicillin-resistant Staphylococcus aureus USA200 measured after overnight incubation by broth double-dilution method; procedure, shortened: as §1
[6] = test system: Staphylococcus aureus; assay: Antibacterial activity against methicillin-resistant Staphylococcus aureus C1 measured after overnight incubation by broth double-dilution method; procedure, shortened: as §1
[7] = test system: Staphylococcus aureus; assay: Antibacterial activity against methicillin-resistant Staphylococcus aureus C16 measured after overnight incubation by broth double-dilution method; procedure, shortened: as §1
[8] = test system: Staphylococcus aureus; assay: Antibacterial activity against methicillin-resistant Staphylococcus aureus G6 measured after overnight incubation by broth double-dilution method; procedure, shortened: as §1
[9] = test system: Enterococcus faecalis; assay: Antibacterial activity against Enterococcus faecalis ATCC 49533 measured after overnight incubation by broth double-dilution method; procedure, shortened: as §2
[10] = test system: Staphylococcus aureus; assay: Antibacterial activity against methicillin-resistant Staphylococcus aureus ATCC 33591 measured after overnight incubation by broth double-dilution method; procedure, shortened: as §1
[11] = test system: Enterococcus; assay: Antibacterial activity against Vancomycin-resistant Enterococcus measured after overnight incubation by broth double-dilution method; procedure, shortened: as §1
[12] = test system: Staphylococcus aureus; assay: Antibacterial activity against methicillin-resistant Staphylococcus aureus C2 measured after overnight incubation by broth double-dilution method; procedure, shortened: as §1
[13] = test system: Staphylococcus aureus; assay: Antibacterial activity against methicillin-resistant Staphylococcus aureus BRS3 measured after overnight incubation by broth double-dilution method; procedure, shortened: as §1
[14] = test system: Staphylococcus aureus; assay: Antibacterial activity against methicillin-resistant Staphylococcus aureus S17 measured after overnight incubation by broth double-dilution method; procedure, shortened: as §1
[15] = test system: Staphylococcus aureus; assay: Antibacterial activity against methicillin-resistant Staphylococcus aureus 2 measured after overnight incubation by broth double-dilution method; procedure, shortened: as §1
[16] = test system: Staphylococcus aureus; assay: Antibacterial activity against methicillin-sensitive Staphylococcus aureus ATCC 6538 measured after overnight incubation by broth double-dilution method; procedure, shortened: as §1
[17] = test system: Enterococcus faecium; assay: Antibacterial activity against Enterococcus faecium BM4105-RF measured after overnight incubation by broth double-dilution method; procedure, shortened: as §1
[18] = test system: Staphylococcus aureus; assay: Antibacterial activity against methicillin-resistant Staphylococcus aureus NRS77 measured after overnight incubation by broth double-dilution method; procedure, shortened: as §1
[19] = test system: Staphylococcus aureus; assay: Antibacterial activity against methicillin-resistant Staphylococcus aureus C19 measured after overnight incubation by broth double-dilution method; procedure, shortened: as §1
[20] = test system: Staphylococcus aureus; assay: Antibacterial activity against methicillin-resistant Staphylococcus aureus S24 measured after overnight incubation by broth double-dilution method; procedure, shortened: as §1
[21] = test system: Staphylococcus aureus; assay: Antibacterial activity against methicillin-resistant Staphylococcus aureus USA300 measured after overnight incubation by broth double-dilution method; procedure, shortened: as §1
[22] = test system: Mycolicibacterium smegmatis; assay: Antibacterial activity against Mycobacterium smegmatis MC2-155 measured after overnight incubation by broth double-dilution method; details: str. MC2 155; procedure, shortened: as §1
[23] = test system: Staphylococcus epidermidis; assay: Antibacterial activity against Staphylococcus epidermidis ATCC 35984 measured after overnight incubation by broth double-dilution method; details: RP62A; procedure, shortened: as §2
[24] = test system: Staphylococcus aureus; assay: Antibacterial activity against methicillin-resistant Staphylococcus aureus S22 measured after overnight incubation by broth double-dilution method; procedure, shortened: as §1
[25] = test system: Staphylococcus aureus; assay: Antibacterial activity against methicillin-resistant Staphylococcus aureus NRS51 measured after overnight incubation by broth double-dilution method; procedure, shortened: as §1
[26] = test system: Staphylococcus aureus; assay: Antibacterial activity against methicillin-sensitive Staphylococcus aureus ATCC 29213 measured after overnight incubation by broth double-dilution method; procedure, shortened: as §1
[27] = test system: Staphylococcus aureus; assay: Antibacterial activity against methicillin-resistant Staphylococcus aureus USA600 measured after overnight incubation by broth double-dilution method; procedure, shortened: as §1
[28] = test system: Staphylococcus aureus; assay: Antibacterial activity against methicillin-resistant Staphylococcus aureus S14 measured after overnight incubation by broth double-dilution method; procedure, shortened: as §1
[29] = test system: Staphylococcus aureus; assay: Antibacterial activity against methicillin-resistant Staphylococcus aureus NRS4 measured after overnight incubation by broth double-dilution method; procedure, shortened: as §1
[30] = test system: Staphylococcus aureus; assay: Antibacterial activity against methicillin-resistant Staphylococcus aureus C7 measured after overnight incubation by broth double-dilution method; procedure, shortened: as §1
[31] = test system: Staphylococcus aureus; assay: Antibacterial activity against methicillin-resistant Staphylococcus aureus G12 measured after overnight incubation by broth double-dilution method; procedure, shortened: as §1
[32] = test system: Staphylococcus aureus; assay: Antibacterial activity against methicillin-resistant Staphylococcus aureus USA100 measured after overnight incubation by broth double-dilution method; procedure, shortened: as §1
[33] = test system: Staphylococcus aureus; assay: Antibacterial activity against methicillin-resistant Staphylococcus aureus G14 measured after overnight incubation by broth double-dilution method; procedure, shortened: as §1
[34] = test system: Staphylococcus aureus; assay: Antibacterial activity against methicillin-resistant Staphylococcus aureus G1 measured after overnight incubation by broth double-dilution method; procedure, shortened: as §1
[35] = test system: Staphylococcus aureus; assay: Antibacterial activity against methicillin-resistant Staphylococcus aureus C14 measured after overnight incubation by broth double-dilution method; procedure, shortened: as §1

| SMILES | MIC [1] [µg/mL] | MIC [2] [µg/mL] | MIC [3] [µg/mL] | MIC [4] [µg/mL] | MIC [5] [µg/mL] | MIC [6] [µg/mL] | MIC [7] [µg/mL] | MIC [8] [µg/mL] | MIC [9] [µg/mL] | MIC [10] [µg/mL] | MIC [11] [µg/mL] | MIC [12] [µg/mL] | MIC [13] [µg/mL] | MIC [14] [µg/mL] | MIC [15] [µg/mL] | MIC [16] [µg/mL] | MIC [17] [µg/mL] | MIC [18] [µg/mL] | MIC [19] [µg/mL] | MIC [20] [µg/mL] | further results |
| --- | --- | --- | --- | --- | --- | --- | --- | --- | --- | --- | --- | --- | --- | --- | --- | --- | --- | --- | --- | --- | --- |
| O=c1c2ccccc2sn1-c1ccc(Cl)cc1 | 2 (≈ 7.64 µM) | 1 (≈ 3.82 µM) | 1 (≈ 3.82 µM) | 62.5 (≈ 239 µM) | 2 (≈ 7.64 µM) | 2 (≈ 7.64 µM) | 3.9 (≈ 14.9 µM) | 2 (≈ 7.64 µM) | > 125 | 1 (≈ 3.82 µM) | 0.5 (≈ 1.91 µM) | 1 (≈ 3.82 µM) | 3.9 (≈ 14.9 µM) | 1 (≈ 3.82 µM) | 1 (≈ 3.82 µM) | 3.9 (≈ 14.9 µM) | 31.3 (≈ 120 µM) | 3.9 (≈ 14.9 µM) | 1 (≈ 3.82 µM) | 1 (≈ 3.82 µM) | MIC [21]: 3.9 µg/mL (≈ 14.9 µM); MIC [22]: 3.9 µg/mL (≈ 14.9 µM); MIC [23]: 1 µg/mL (≈ 3.82 µM); MIC [24]: 2 µg/mL (≈ 7.64 µM); MIC [25]: 3.9 µg/mL (≈ 14.9 µM); MIC [26]: 2 µg/mL (≈ 7.64 µM); MIC [27]: 2 µg/mL (≈ 7.64 µM); MIC [28]: ≤ 0.25 µg/mL; MIC [29]: 3.9 µg/mL (≈ 14.9 µM); MIC [30]: 1 µg/mL (≈ 3.82 µM); MIC [31]: 2 µg/mL (≈ 7.64 µM); MIC [32]: 2 µg/mL (≈ 7.64 µM); MIC [33]: 1 µg/mL (≈ 3.82 µM); MIC [34]: 2 µg/mL (≈ 7.64 µM); MIC [35]: 3.9 µg/mL (≈ 14.9 µM) |
| CC(C)Cn1sc2ccccc2c1=O | 125 (≈ 603 µM) | > 125 | 7.8 (≈ 37.6 µM) | 7.8 (≈ 37.6 µM) | 7.8 (≈ 37.6 µM) | 7.8 (≈ 37.6 µM) | 7.8 (≈ 37.6 µM) | 7.8 (≈ 37.6 µM) | 15.6 (≈ 75.3 µM) | > 125 | 3.9 (≈ 18.8 µM) | 7.8 (≈ 37.6 µM) | 7.8 (≈ 37.6 µM) | 7.8 (≈ 37.6 µM) | 15.6 (≈ 75.3 µM) | 7.8 (≈ 37.6 µM) | 7.8 (≈ 37.6 µM) | 7.8 (≈ 37.6 µM) | 7.8 (≈ 37.6 µM) | 7.8 (≈ 37.6 µM) | MIC [21]: 7.8 µg/mL (≈ 37.6 µM); MIC [22]: 3.9 µg/mL (≈ 18.8 µM); MIC [23]: 7.8 µg/mL (≈ 37.6 µM); MIC [24]: 7.8 µg/mL (≈ 37.6 µM); MIC [25]: 7.8 µg/mL (≈ 37.6 µM); MIC [26]: 15.6 µg/mL (≈ 75.3 µM); MIC [27]: 7.8 µg/mL (≈ 37.6 µM); MIC [28]: 2 µg/mL (≈ 9.65 µM); MIC [29]: 7.8 µg/mL (≈ 37.6 µM); MIC [30]: 7.8 µg/mL (≈ 37.6 µM); MIC [31]: 7.8 µg/mL (≈ 37.6 µM); MIC [32]: 7.8 µg/mL (≈ 37.6 µM); MIC [33]: 7.8 µg/mL (≈ 37.6 µM); MIC [34]: 3.9 µg/mL (≈ 18.8 µM); MIC [35]: 7.8 µg/mL (≈ 37.6 µM) |
